Assay outcomes deposited in PubChem by several laboratories.
Hits are enriched below; roughly 1.5% of the tested compounds scored in any of these assays.
GalR3 antagonist – antagonists of human GalR3. O60755. HEK293 GalR3-CNG cAMP membrane potential fluorescence; galR3 body fused to GalR1 C-terminus. inhibition, % at 3 µM. 360,000 tested, 0.44% active;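 active means inhibition above the screen-wide average plus 3 SD, cut at about 13% in these data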;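 further: forskolin and galanin both at EC90 stimulate the cells; cAMP rise reported by CNG channel membrane potential dye signal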
Target sequence (O60755 1-299 limits assumed): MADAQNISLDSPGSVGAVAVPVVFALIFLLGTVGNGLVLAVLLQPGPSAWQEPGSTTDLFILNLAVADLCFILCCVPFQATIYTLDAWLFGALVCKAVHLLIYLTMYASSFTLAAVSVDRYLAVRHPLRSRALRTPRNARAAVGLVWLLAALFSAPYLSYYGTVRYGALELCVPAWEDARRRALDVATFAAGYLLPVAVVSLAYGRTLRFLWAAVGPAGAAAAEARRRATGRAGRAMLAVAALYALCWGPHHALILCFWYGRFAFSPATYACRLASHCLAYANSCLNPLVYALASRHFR
Jurkat NFkB inh – inhibitors of the PMA/ionomycin-induced NF-kB reporter in Jurkat cells; PMA/ionomycin-induced NF-kB luciferase reporter, luminescence; inhibition, % at 4 µM; 330,000 tested, 0.53% active; in the data active means inhibition above about 50%
NR2E3 ag-1 – agonists of human nuclear receptor NR2E3; GST-NR2E3/biotin-RetCOR TR-FRET, 1536-well; inhibition of corepressor binding, % at 4.78 µM; Q9Y5X4; 320,000 tested, 0.12% active; AID 2300;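 active means percent inhibition above the cutoff of mean plus 3 SD of all tested compounds, set per screening campaign, cut at about 20% in these data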
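system = GST-tagged NR2E3 plus biotinylated RetCOR corepressor | input = 1.35 nM GST-NR2E3 | also added = 7 nM biotin-RetCOR | schedule = 5 h incubation at 4 °C | measured by = TR-FRET with europium anti-GST and streptavidin-D2, 340 nm excitation | read-out = percent loss of FRET ratio relative to control wells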
NR2E3 ag-2 – human photoreceptor-specific nuclear receptor agonism; CHO-S Gal4-NCOR/VP16-NR2E3 two-hybrid, luciferase; inhibition of corepressor binding, % at 3.98 µM; 360,000 tested, 0.35% active; AID 602229;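 active means inhibition above the mean of all tested compounds plus 3 SD, cut at about 70% in these data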;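 further: higher means lower luciferase signal from less NR2E3 corepressor binding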
697 NFkB inh – inhibitors of the PMA/ionomycin-induced NF-kB reporter in 697 B cells. 697 B-cell NF-kB luciferase reporter, 16 h. inhibition, % at 4 µM. 330,000 tested, 0.33% active. AID 435022; in the data active means inhibition above about 35%
GASC-1 inh – inhibitors of human GASC-1 (JMJD2C) demethylase | GST-JMJD2C(1-420) H3K9me3 demethylation, DELFIA europium | inhibition, % at 2.35 µM | 330,000 tested, 0.069% active;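 active means more than half of a compound's replicate wells show inhibition beyond 50%, single wells judged on their own value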;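 further: signal counts dimethyl H3K9 product captured on neutravidin plate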
GalR3 antag conf – GalR3 (human) antagonism, confirmation | shares compounds with GalR3 antagonist | HEK293 GalR3 CNG cAMP biosensor, membrane potential fluorescence; galR3 fused to GalR1 carboxy tail; challenged with forskolin and galanin at EC90 | inhibition, % at 3 µM | 1,600 tested, 59% active | AID 652245;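 active means inhibition above the primary screen's cutoff, the mean inhibition of all screened compounds plus 3 SD, cut at about 13% in these data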
HEK-CNG parental – parental cell agonism counter-screen for GalR3 antagonists; shares compounds with GalR3 antagonist; HEK293-CNG parental cells, cAMP membrane potential fluorescence; normalised: DMSO wells 0%, forskolin wells 100%; AID 652268; activation, % at 3 µM; 1,600 tested, 10% active; in the data active means activation above about 1.3%
A number is an active result; n = inactive; x = no result shown.

SMILES	GalR3 antagonist	Jurkat NFkB inh	NR2E3 ag-1	NR2E3 ag-2	697 NFkB inh	GASC-1 inh	GalR3 antag conf	HEK-CNG parental
CC(=O)NCCc1c[nH]c2ccccc12	n	n	n	n	n	n	x	x
CCNCC(O)c1cccc(O)c1 (centres undefined)	53.7	n	n	n	n	n	67.5	n
COC(=O)C1=C(c2ccc(F)cc2OCc2ccccc2)C[C@@H]2CC[C@H]1N2C(=O)NCc1cccc(C(F)(F)F)c1	n	n	n	n	n	n	x	x
Cn1c(O)c(C=NCCCCCCCCCCC(=O)O)c(=O)n(C)c1=O	17.3	n	n	n	n	n	13.5	n
CC(=O)OCC[N+](C)(C)C	43.5	n	n	n	n	n	70.2	n
O=C(Nc1nc(-c2ccccc2)c(-c2ccccc2)s1)c1ccc(S(=O)(=O)N(CCCl)CCCl)cc1	n	n	n	n	n	n	x	x
CCOC(=O)C(O)(c1ccc(NC(=S)NC(=O)c2ccc(Cl)cc2Cl)c(C)c1)C(F)(F)F (centres undefined)	45.1	n	n	n	n	n	49.7	n
O=C(O)C(O)(c1ccc(Cl)cc1)C1(O)CCCC1 (centres undefined)	n	x	x	n	x	x	x	x
CCC1(Cc2ccccc2)C(=O)NC(=S)N(C)C1=O (centres undefined)	n	x	x	n	x	x	x	x
CCc1c(-c2ccccc2)nc2ccccc2c1C(=O)N1CCC2(CC1)OCCO2	n	n	n	n	n	n	x	x
COC(=O)C1=C(c2cccc(C#N)c2)C[C@@H]2CC[C@H]1N2C(=O)NC1CC1	15.5	n	n	n	n	n	12.7	n
C[C@@H]1COc2cccc(N3CCN(C)CC3)c2S(=O)(=O)N1	n	x	x	n	x	x	x	x
Cc1ccc(/C=C2\C(=O)NC(=O)N(CC3CCCO3)C2=O)s1 (centres undefined)	15.7	n	n	n	n	n	n	n
O=C(NC(Cc1cnc[nH]1)C(=O)O)c1ccccc1 (centres undefined)	12.6	n	n	n	n	n	n	n
CC(=O)c1cn(CC(=O)NCCc2c[nH]c3ccccc23)c2ccccc12	17.6	n	n	n	n	n	58.1	n
O=C(Cc1cc(=O)oc2cc(O)ccc12)NN=Cc1ccc(N(CCCl)CCCl)cc1	16.0	x	x	n	x	x	31.1	n
Nc1cc(Cl)c2nonc2c1[N+](=O)[O-]	35.3	x	n	n	x	n	20.2	n
O=P(NCc1ccccc1)(Oc1ccccc1)Oc1ccccc1	n	n	n	n	n	n	x	x
O=C(N/N=C/c1c(O)n(CCc2ccccc2)c(=O)[nH]c1=O)c1ccccc1O	77.2	n	n	n	n	n	52.8	n
COc1ccc(C(=O)N/N=C/C23CC[C@@H](O)CC2(O)CC[C@@H]2[C@@H]3CCC3(C)C(C4=CC(=O)OC4)CCC23O)cc1 (some centres undefined)	34.0	n	n	n	n	n	39.8	n
O=C(NN=Cc1ccc(N(CCCl)CCCl)cc1)c1cc(=O)[nH]c(=O)[nH]1	n	x	x	n	x	x	x	x
CC12CC[C@H]3[C@@H](CCC4(O)C[C@H](O)CCC34/C=N/NC(=O)c3ccc(O)cc3)C1(O)CCC2C1=CC(=O)OC1 (some centres undefined)	n	n	n	n	n	n	x	x
CC12CC[C@H]3[C@@H](CCC4(O)C[C@H](O)CCC34/C=N/NC(=O)c3ccccc3O)C1(O)CCC2C1=CC(=O)OC1 (some centres undefined)	30.5	n	n	n	n	n	24.7	n
CC12CC[C@H]3[C@@H](CCC4(O)C[C@H](O)CCC34/C=N/NC(=O)c3ccccc3F)C1(O)CCC2C1=CC(=O)OC1 (some centres undefined)	37.2	n	n	n	n	n	23.4	n
COc1ccc(-n2c(O)c(C=NCc3ccc4c(c3)OCO4)c(=O)[nH]c2=O)cc1	13.8	n	n	n	n	n	n	n
SMILES	GalR3 antagonist	Jurkat NFkB inh	NR2E3 ag-1	NR2E3 ag-2	697 NFkB inh	GASC-1 inh	GalR3 antag conf	HEK-CNG parental
CCCN1CCCC(C(=O)c2cc(C)c(OC)c(C)c2)C1 (centres undefined)	n	n	n	n	n	n	x	x
COC(=O)C1=C(c2ccc(OC)c(OC)c2)C[C@@H]2CC[C@H]1N2C(=O)NC1CC1	15.3	n	n	n	n	n	n	n
CCCCCN1C(=O)c2ccccc2[C@@]2(C(=O)OCC)Cc3cc(OC)ccc3[C@@H]12	n	x	x	n	x	x	x	x
CC1=NNC(=O)C1Br (centres undefined)	n	x	x	n	x	x	x	x
COC(=O)C1=C(c2cccc(C#N)c2)C[C@@H]2CC[C@H]1N2C(=O)NC1Cc2ccccc2C1	n	n	n	n	n	n	x	x
O=Cc1cn(Cc2ccccc2F)c2ccccc12	n	n	n	n	n	n	x	x
C1=C(c2ccccc2)CCNC1	n	n	n	n	n	n	x	x
COc1ccc(/C=C/C=C2C(=O)NC(=S)NC2=O)cc1	n	x	x	n	x	x	x	x
COc1cc2c(cc1OC)C13CCN4CC5=CCOC(CC(=O)O)C(C5CC41)C3N2 (centres undefined)	n	x	x	n	x	x	x	x
O=C(N/N=C/c1c(O)n(Cc2ccc(F)cc2)c(=O)[nH]c1=O)c1ccccc1O	12.6	n	n	n	n	n	n	n
N=C1c2ccccc2CN1NC(=O)c1ccco1	12.6	n	x	n	n	n	n	n
